Source: ChEMBL document CHEMBL2417469, “Synthesis of novel analogs of 2-pyrazoline obtained from [(7-chloroquinolin-4-yl)amino]chalcones and hydrazine as potential antitumor and antimalarial agents” (Eur J Med Chem, 2013)

Tests used:
Type in all cases: functional
Hs-578T = test: Cytotoxicity against human Hs578T cells after 48 hrs by SRB assay
Procedure, shortened: (§1)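 NCI 60-cell-line screen. Cells preincubated 24 h at 37 °C, 5% CO2; time-zero plates TCA-fixed. Compounds dissolved in DMSO and tested at five concentrations (100, 10, 1.0, 0.1, 0.01 µM) for 48 h continuous exposure. Adherent cells fixed with cold TCA (10% final), then SRB stained; absorbance at 515 nm. GI50, TGI and LC50 calculated from growth relative to time-zero and untreated controls.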

CCRF-CEM = test: Cytotoxicity against human CCRF-CEM cells after 48 hrs by SRB assay; procedure, shortened: as §1
OVCAR-4 = test: Cytotoxicity against human OVCAR4 cells after 48 hrs by SRB assay; details: OVCAR-4, 48 h; procedure, shortened: as §1
Plasmodium falciparum = test: Antimalarial activity against Plasmodium falciparum NF54 infected in human serum at 20 ug/ml after 48 hrs by fluorometric method
Procedure, shortened: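 Asynchronous P. falciparum NF54 at 1.5–2% parasitemia, 5% hematocrit in RPMI with 10% human serum, exposed 48 h at 37 °C under 90% N2/5% CO2/5% O2 at the stated concentration; parasite DNA stained with ethidium bromide after proteinase K lysis; viability % = (Flu treated − medium)/(Flu untreated − medium) ×100; triplicate.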

DU-145 = test: Cytotoxicity against human DU145 cells after 48 hrs by SRB assay; details: DU-145, 48 h; procedure, shortened: as §1
SF-295 = test: Cytotoxicity against human SF295 cells after 48 hrs by SRB assay; details: SF-295, 48 h; procedure, shortened: as §1
A498 = test: Cytotoxicity against human A498 cells after 48 hrs by SRB assay; details: A498, 48 h; procedure, shortened: as §1
U-251 = test: Cytotoxicity against human U251 cells after 48 hrs by SRB assay; details: U-251, 48 h
Procedure, shortened: (§2)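 NCI 60-cell screen. Cells grew 24 h (37 °C, 5% CO2) before compound was added. Compounds were in DMSO and diluted in medium with gentamicin, then tested at five levels (100, 10, 1.0, 0.1, 0.01 µM) with 48 h continuous exposure. Adherent cells were fixed with TCA (10% final) and stained with 0.4% SRB, absorbance read at 515 nm. A time-zero plate was included. LC50 is the concentration giving 50% loss of protein relative to time zero.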

Malme-3M = test: Cytotoxicity against human MALME-3M cells after 48 hrs by SRB assay; procedure, shortened: as §1
BT-549 = test: Cytotoxicity against human BT549 cells after 48 hrs by SRB assay; details: BT-549, 48 h; procedure, shortened: as §1
ACHN = test: Cytotoxicity against human ACHN cells after 48 hrs by SRB assay; procedure, shortened: as §1
MOLT-4 = test: Cytotoxicity against human MOLT4 cells after 48 hrs by SRB assay; details: MOLT-4, 48 h; procedure, shortened: as §1
HL-60(TB) = test: Cytotoxicity against human HL-60(TB) cells after 48 hrs by SRB assay; details: HL-60, 48 h; procedure, shortened: as §1
MDA-MB-435 = test: Cytotoxicity against human MDA-MB-435 cells after 48 hrs by SRB assay; details: MDA-MB-435, 48 h; procedure, shortened: as §1
SK-OV-3 = test: Cytotoxicity against human SKOV3 cells after 48 hrs by SRB assay; details: SK-OV-3, 48 h; procedure, shortened: as §1
HCT-116 = test: Cytotoxicity against human HCT116 cells after 48 hrs by SRB assay; details: HCT-116, 48 h; procedure, shortened: as §1
SNB-75 = test: Cytotoxicity against human SNB75 cells after 48 hrs by SRB assay; details: SNB-75, 48 h; procedure, shortened: as §2
OVCAR-5 = test: Cytotoxicity against human OVCAR5 cells after 48 hrs by SRB assay; details: OVCAR-5, 48 h; procedure, shortened: as §1
SK-MEL-5 = test: Cytotoxicity against human SK-MEL-5 cells after 48 hrs by SRB assay; details: SK-MEL-5, 48 h; procedure, shortened: as §1
NCI-H23 = test: Cytotoxicity against human NCI-H23 cells after 48 hrs by SRB assay; details: NCI-H23, 48 h; procedure, shortened: as §1
PC-3 = test: Cytotoxicity against human PC3 cells after 48 hrs by SRB assay; details: PC-3, 48 h; procedure, shortened: as §1
MDA-MB-468 = test: Cytotoxicity against human MDA-MB-468 cells after 48 hrs by SRB assay; details: MDA-MB-468, 48 h; procedure, shortened: as §1
SF-539 = test: Cytotoxicity against human SF539 cells after 48 hrs by SRB assay; details: SF-539, 48 h; procedure, shortened: as §1
HCT-15 = test: Cytotoxicity against human HCT15 cells after 48 hrs by SRB assay; details: HCT-15, 48 h; procedure, shortened: as §1
OVCAR-3 = test: Cytotoxicity against human OVCAR3 cells after 48 hrs by SRB assay; details: OVCAR-3, 48 h; procedure, shortened: as §1
786-0 = test: Cytotoxicity against human 786-0 cells after 48 hrs by SRB assay; details: 786-0, 48 h; procedure, shortened: as §1
SR = test: Cytotoxicity against human SR cells after 48 hrs by SRB assay; procedure, shortened: as §2
MDA-MB-231 = test: Cytotoxicity against human MDA-MB-231 cells after 48 hrs by SRB assay; details: MDA-MB-231, 48 h; procedure, shortened: as §1
NCI-H522 = test: Cytotoxicity against human NCI-H522 cells after 48 hrs by SRB assay; details: NCI-H522, 48 h; procedure, shortened: as §1
UO-31 = test: Cytotoxicity against human UO31 cells after 48 hrs by SRB assay; details: UO-31, 48 h; procedure, shortened: as §2
MCF7 = test: Cytotoxicity against human MCF7 cells after 48 hrs by SRB assay; details: MCF7, 48 h; procedure, shortened: as §1
NCI/ADR-RES = test: Cytotoxicity against human NCI/ADR-RES cells after 48 hrs by SRB assay; procedure, shortened: as §1
M14 = test: Cytotoxicity against human M14 cells after 48 hrs by SRB assay; details: M14, 48 h; procedure, shortened: as §1
NCI-H460 = test: Cytotoxicity against human NCI-H460 cells after 48 hrs by SRB assay; details: NCI-H460, 48 h; procedure, shortened: as §1
[1] = read-out: LC50 (the source's name)

Question: `COc1ccc(C2CC(c3cccc(Nc4ccnc5cc(Cl)ccc45)c3)=NN2C=O)cc1` (configuration not stated) was tested. Which GI50 (Hs-578T) did it give?
Answer: Its GI50 is 360 nM.

Question: And the LC50 (50% net cell kill) (Hs-578T)?
Answer: Its LC50 (50% net cell kill) is over 100000 nM.

Question: And the GI50 (CCRF-CEM)?
Answer: The GI50 was 680 nM.

Question: And the LC50 (concentration killing 50% of cells relative to time zero) (CCRF-CEM)?
Answer: The LC50 (concentration killing 50% of cells relative to time zero) was over 100000 nM.

Question: And the GI50 (OVCAR-4)?
Answer: The GI50 was 890 nM.

Question: What about the LC50 (OVCAR-4) of the same compound?
Answer: Its LC50 is over 100000 nM.

Question: And the inhibition at 20 µg/mL (Plasmodium falciparum)?
Answer: Its inhibition at 20 µg/mL is 4.1%.

Question: What about the GI50 (DU-145) of the same compound?
Answer: The GI50 was 1350 nM.

Question: What about the LC50 (concentration killing 50% of cells) (DU-145) of the same compound?
Answer: Its LC50 (concentration killing 50% of cells) is over 100000 nM.

Question: What about the GI50 (SF-295) of the same compound?
Answer: The GI50 was 320 nM.

Question: And the LC50 (SF-295)?
Answer: Its LC50 is over 100000 nM.

Question: And the GI50 (A498)?
Answer: The GI50 was 260 nM.

Question: And the CC50 (A498; [1])?
Answer: The CC50 was over 100000 nM.

Question: What about the GI50 (U-251) of the same compound?
Answer: Its GI50 is 450 nM.

Question: And the CC50 (U-251; [1])?
Answer: The CC50 was 41800 nM.

Question: And the GI50 (Malme-3M)?
Answer: The GI50 was 740 nM.

Question: And the LC50 (Malme-3M)?
Answer: The LC50 was over 100000 nM.

Question: What about the GI50 (BT-549) of the same compound?
Answer: Its GI50 is 450 nM.

Question: What about the LC50 (50% net cell kill vs time zero) (BT-549) of the same compound?
Answer: Its LC50 (50% net cell kill vs time zero) is 55600 nM.

Question: What about the GI50 (ACHN) of the same compound?
Answer: Its GI50 is 870 nM.

Question: And the CC50 (ACHN; [1])?
Answer: The CC50 was over 100000 nM.

Question: And the GI50 (MOLT-4)?
Answer: Its GI50 is 490 nM.

Question: What about the LC50 (MOLT-4) of the same compound?
Answer: Its LC50 is over 100000 nM.

Question: What about the GI50 (HL-60(TB)) of the same compound?
Answer: The GI50 was 250 nM.

Question: And the CC50 (HL-60(TB); [1])?
Answer: The CC50 was 5280 nM.

Question: And the GI50 (MDA-MB-435)?
Answer: The GI50 was 140 nM.

Question: And the LC50 (MDA-MB-435)?
Answer: The LC50 was over 100000 nM.

Question: What about the GI50 (SK-OV-3) of the same compound?
Answer: Its GI50 is 700 nM.

Question: And the LC50 (concentration killing 50% of cells) (SK-OV-3)?
Answer: Its LC50 (concentration killing 50% of cells) is over 100000 nM.

Question: What about the GI50 (HCT-116) of the same compound?
Answer: Its GI50 is 380 nM.

Question: What about the LC50 (HCT-116) of the same compound?
Answer: The LC50 was 38100 nM.

Question: And the GI50 (SNB-75)?
Answer: The GI50 was 330 nM.

Question: What about the LC50 (50% net cell kill) (SNB-75) of the same compound?
Answer: Its LC50 (50% net cell kill) is over 100000 nM.

Question: What about the GI50 (OVCAR-5) of the same compound?
Answer: Its GI50 is 3510 nM.

Question: And the LC50 (OVCAR-5)?
Answer: The LC50 was over 100000 nM.

Question: And the GI50 (SK-MEL-5)?
Answer: The GI50 was 410 nM.

Question: And the LC50 (concentration killing 50% of cells present at time zero) (SK-MEL-5)?
Answer: Its LC50 (concentration killing 50% of cells present at time zero) is over 100000 nM.

Question: What about the GI50 (NCI-H23) of the same compound?
Answer: The GI50 was 950 nM.

Question: What about the CC50 (NCI-H23; [1]) of the same compound?
Answer: The CC50 was over 100000 nM.

Question: And the GI50 (PC-3)?
Answer: The GI50 was 850 nM.

Question: And the LC50 (PC-3)?
Answer: The LC50 was over 100000 nM.

Question: And the GI50 (MDA-MB-468)?
Answer: The GI50 was 210 nM.

Question: What about the LC50 (MDA-MB-468) of the same compound?
Answer: Its LC50 is over 100000 nM.

Question: And the GI50 (SF-539)?
Answer: The GI50 was 610 nM.

Question: What about the CC50 (SF-539; [1]) of the same compound?
Answer: Its CC50 is 66200 nM.

Question: What about the GI50 (HCT-15) of the same compound?
Answer: The GI50 was 440 nM.

Question: And the LC50 (concentration killing 50% of cells relative to time zero) (HCT-15)?
Answer: Its LC50 (concentration killing 50% of cells relative to time zero) is over 100000 nM.

Question: What about the GI50 (OVCAR-3) of the same compound?
Answer: Its GI50 is 470 nM.

Question: And the LC50 (OVCAR-3)?
Answer: The LC50 was 77400 nM.

Question: And the GI50 (786-0)?
Answer: Its GI50 is 530 nM.

Question: What about the LC50 (786-0) of the same compound?
Answer: Its LC50 is over 100000 nM.

Question: And the GI50 (SR)?
Answer: The GI50 was 240 nM.

Question: And the LC50 (SR)?
Answer: Its LC50 is over 100000 nM.

Question: And the GI50 (MDA-MB-231)?
Answer: The GI50 was 3190 nM.

Question: What about the LC50 (concentration killing 50% of cells present at time zero) (MDA-MB-231) of the same compound?
Answer: The LC50 (concentration killing 50% of cells present at time zero) was over 100000 nM.

Question: What about the GI50 (NCI-H522) of the same compound?
Answer: The GI50 was 300 nM.

Question: What about the CC50 (NCI-H522; [1]) of the same compound?
Answer: Its CC50 is over 100000 nM.

Question: And the GI50 (UO-31)?
Answer: The GI50 was 850 nM.

Question: What about the LC50 (UO-31) of the same compound?
Answer: Its LC50 is over 100000 nM.

Question: What about the GI50 (MCF7) of the same compound?
Answer: Its GI50 is 370 nM.

Question: What about the CC50 (MCF7; [1]) of the same compound?
Answer: Its CC50 is over 100000 nM.

Question: And the GI50 (NCI/ADR-RES)?
Answer: The GI50 was 350 nM.

Question: What about the CC50 (NCI/ADR-RES; [1]) of the same compound?
Answer: Its CC50 is over 100000 nM.

Question: And the GI50 (M14)?
Answer: The GI50 was 400 nM.

Question: What about the CC50 (M14; [1]) of the same compound?
Answer: Its CC50 is over 100000 nM.

Question: And the GI50 (NCI-H460)?
Answer: Its GI50 is 400 nM.

Question: What about the LC50 (NCI-H460) of the same compound?
Answer: The LC50 was over 100000 nM.
